Assay results from ChEMBL document CHEMBL3272308, “Pharmacological effects of introducing a double bond into a binding site of oxytocin. Analogues with L-3,4-dehydroproline in position 7” (1977).
*1 amine or outer side, *2 acyl side, *3 side chain or, on linkers, in order; H or OH if unused. Where a SMILES comes first, the peptide text is derived from it. Bridges are numbered along the chain shown (N, C = ends). [ ]: non-standard residue; d: D form. X1 = O=C([C@H](O)CS[*:2])[*:1]; ΔPro = O=C(O)[C@@H]1C=CCN1

Assays:
Rattus norvegicus [1] = species on record: Rattus norvegicus; assay: Pressor activity in rat; assay type: functional
Gallus gallus = species on record: Gallus gallus; assay: Vasodepressor activity in fowl; assay type: functional
Rattus norvegicus [2] = species on record: Rattus norvegicus; assay: Activity at uterotonic receptor in rat uterus assessed as uterotonic activity; assay type: tissue-based
Method in brief: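 Isolated female rat uterine horn in the bathing fluid used for the oxytocic assay. Isometric contractions were recorded at a baseline tension of 1 g. Cumulative dose-response curves (van Rossum) were built by raising doses geometrically until a maximal response, alternating oxytocin and analogue on the same horn with return to baseline between runs. pD2 is the negative log of the concentration giving 50% of maximum.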

Rattus norvegicus [3] = species on record: Rattus norvegicus; assay: Antidiuretic activity in rat; assay type: functional, Urine
Rattus norvegicus [4] = species on record: Rattus norvegicus; assay: Ratio of oxytocin to compound for antidiuretic activity in rat; assay type: functional, Urine

SMILES	Activity (Rattus norvegicus [2]) [U/mg]	Activity (Rattus norvegicus [1]) [U/mg]	Activity (Gallus gallus) [U/mg]	Activity (Rattus norvegicus [3]) [U/mg]	Ratio (Rattus norvegicus [4])
CC[C@H](C)[C@@H]1NC(=O)[C@H](Cc2ccc(O)cc2)NC(=O)[C@H](O)CSSC[C@@H](C(=O)N2CCC[C@H]2C(=O)N[C@@H](CC(C)C)C(=O)NCC(N)=O)NC(=O)[C@H](CC(N)=O)NC(=O)[C@H](CCC(N)=O)NC1=O (YIQNCPLG-NH2; linker N-5 via X1)	1280	14.7	1778	16.6	
CC[C@H](C)[C@@H]1NC(=O)[C@H](Cc2ccc(O)cc2)NC(=O)CCSSC[C@@H](C(=O)N2CCC[C@H]2C(=O)N[C@@H](CC(C)C)C(=O)NCC(N)=O)NC(=O)[C@H](CC(N)=O)NC(=O)[C@H](CCC(N)=O)NC1=O [DEMOXYTOCIN]		1.44	975	19	
CC[C@H](C)[C@@H]1NC(=O)[C@H](Cc2ccc(O)cc2)NC(=O)CCSSC[C@@H](C(=O)N2CC=C[C@H]2C(=O)N[C@@H](CC(C)C)C(=O)NCC(N)=O)NC(=O)[C@H](CC(N)=O)NC(=O)[C@H](CCC(N)=O)NC1=O	1070		1008	23.3	
CC[C@H](C)[C@@H]1NC(=O)[C@H](Cc2ccc(O)cc2)NC(=O)[C@@H](N)CSSC[C@@H](C(=O)N2CC=C[C@H]2C(=O)N[C@@H](CC(C)C)C(=O)NCC(N)=O)NC(=O)[C@H](CC(N)=O)NC(=O)[C@H](CCC(N)=O)NC1=O	1070		548	5.9	2

Further lines, with some results ahead:

Activity (Rattus norvegicus [2]) [U/mg]	SMILES	Activity (Rattus norvegicus [1]) [U/mg]	Activity (Gallus gallus) [U/mg]	Activity (Rattus norvegicus [3]) [U/mg]	Ratio (Rattus norvegicus [4])
546	CC[C@H](C)[C@@H]1NC(=O)[C@H](Cc2ccc(O)cc2)NC(=O)[C@@H](N)CSSC[C@@H](C(=O)N2CCC[C@H]2C(=O)N[C@@H](CC(C)C)C(=O)NCC(N)=O)NC(=O)[C@H](CC(N)=O)NC(=O)[C@H](CCC(N)=O)NC1=O [OXYTOCIN]	3.1	507	2.7	
803	CC[C@H](C)[C@@H]1NC(=O)[C@H](Cc2ccc(O)cc2)NC(=O)CCSSC[C@H](C(=O)N2CCC[C@H]2C(=O)N[C@@H](CC(C)C)C(=O)NCC(N)=O)NC(=O)[C@H](CC(N)=O)NC(=O)[C@H](CCC(N)=O)NC1=O				
880	CC[C@H](C)[C@@H]1NC(=O)[C@H](Cc2ccc(O)cc2)NC(=O)[C@H](O)CSSC[C@@H](C(=O)N2CC=C[C@H]2C(=O)N[C@@H](CC(C)C)C(=O)NCC(N)=O)NC(=O)[C@H](CC(N)=O)NC(=O)[C@H](CCC(N)=O)NC1=O (YIQNC[ΔPro]LG-NH2; linker N-5 via X1)		1295	76.7	
